This is an account of results in ChEMBL document CHEMBL1641369, “The synthesis and biological evaluation of 2-(3-methyl or 3-phenylisoxazol-5-yl)-3-aryl-8-thiabicyclo[3.2.1]octanes” (Bioorg Med Chem Lett, 2011).

As usually defined, the IC50 is the concentration at which inhibition is half-maximal. Lower therefore signals greater potency in that assay.

Assay [1] deals with Sodium-dependent serotonin transporter (Homo sapiens, UniProt P31645). Briefly: Displacement of [3H]citalopram from human SERT expressed in HEK293 cell membrane. Type of assay: cell membranes. In short, it runs like this:
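Human SERT was labelled with [3H]citalopram at a fixed concentration and competed against a range of test-drug concentrations. Nonspecific binding was measured with fluoxetine at 10 μM. IC50 reported as mean ± SEM of at least three independent experiments, each run in triplicate. Some entries are screening data from replicate triplicate experiments.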
Background: Loss of bound radioactivity is the signal in a displacement assay; it reports binding, not function.

In assay [2] the target is Sodium-dependent dopamine transporter (Homo sapiens, UniProt Q01959). Briefly: Displacement of [3H]WIN35428 from human DAT transfected cell membrane.
Sequence of Sodium-dependent dopamine transporter (Q01959 whole entry): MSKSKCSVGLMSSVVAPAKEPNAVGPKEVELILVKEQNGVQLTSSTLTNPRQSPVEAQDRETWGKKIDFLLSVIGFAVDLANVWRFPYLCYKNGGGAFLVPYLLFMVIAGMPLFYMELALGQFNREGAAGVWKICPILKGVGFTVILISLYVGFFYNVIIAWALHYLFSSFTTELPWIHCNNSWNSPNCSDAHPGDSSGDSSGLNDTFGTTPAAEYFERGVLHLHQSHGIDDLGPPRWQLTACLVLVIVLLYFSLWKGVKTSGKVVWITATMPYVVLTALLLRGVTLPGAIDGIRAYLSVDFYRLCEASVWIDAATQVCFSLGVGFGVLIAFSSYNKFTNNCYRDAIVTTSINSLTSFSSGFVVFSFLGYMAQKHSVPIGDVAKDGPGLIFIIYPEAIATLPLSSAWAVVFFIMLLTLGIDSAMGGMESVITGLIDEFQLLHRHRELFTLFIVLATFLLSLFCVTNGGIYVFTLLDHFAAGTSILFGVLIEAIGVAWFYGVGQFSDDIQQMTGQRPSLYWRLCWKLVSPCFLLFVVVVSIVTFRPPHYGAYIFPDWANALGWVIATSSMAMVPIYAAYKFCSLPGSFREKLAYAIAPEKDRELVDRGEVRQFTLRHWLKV

Sequence of Sodium-dependent serotonin transporter (P31645 whole entry): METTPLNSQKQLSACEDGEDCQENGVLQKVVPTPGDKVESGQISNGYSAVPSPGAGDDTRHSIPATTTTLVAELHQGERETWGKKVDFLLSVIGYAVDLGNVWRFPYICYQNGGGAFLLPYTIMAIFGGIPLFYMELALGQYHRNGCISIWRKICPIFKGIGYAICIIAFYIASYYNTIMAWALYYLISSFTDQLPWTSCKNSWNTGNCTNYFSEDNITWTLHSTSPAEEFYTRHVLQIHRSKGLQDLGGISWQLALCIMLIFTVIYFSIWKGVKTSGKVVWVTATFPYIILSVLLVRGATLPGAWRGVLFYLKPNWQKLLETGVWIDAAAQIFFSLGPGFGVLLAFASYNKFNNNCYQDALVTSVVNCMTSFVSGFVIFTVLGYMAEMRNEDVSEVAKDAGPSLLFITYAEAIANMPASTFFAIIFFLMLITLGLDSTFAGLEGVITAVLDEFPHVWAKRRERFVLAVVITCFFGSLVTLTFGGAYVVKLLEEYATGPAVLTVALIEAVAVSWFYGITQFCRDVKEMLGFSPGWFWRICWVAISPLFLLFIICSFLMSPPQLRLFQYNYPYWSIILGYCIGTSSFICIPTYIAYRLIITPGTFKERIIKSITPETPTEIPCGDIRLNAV

As for `Cc1cc(C2=C(c3ccccc3)CC3CCC2S3)on1` (stereo unspecified), the 50% inhibitory concentration (IC50) is greater than 10000 nM in assay [1] and greater than 2000 nM in assay [2].

As for `Cc1cc(C2=C(c3ccc(F)cc3)CC3CCC2S3)on1` (stereo unspecified), the IC50 in assay [1] is greater than 10000 nM; in assay [2], greater than 1000 nM.

Turning to `Cc1cc(C2=C(c3ccc(Cl)cc3)CC3CCC2S3)on1` (stereo unspecified), the figures for the IC50 in assay [1] and in assay [2] were greater than 10000 nM and 155 nM, respectively.

`Cc1cc(C2=C(c3ccc(Br)cc3)CC3CCC2S3)on1` (stereo unspecified): the IC50 in assay [1] is greater than 10000 nM; in assay [2] it was 139 nM.

Regarding `Cc1cc(C2=C(c3ccc(Cl)c(Cl)c3)CC3CCC2S3)on1` (stereo unspecified), the results for the IC50 in assay [1] and in assay [2] were greater than 10000 nM and 69.2 nM, respectively.

`c1ccc(C2=C(c3cc(-c4ccccc4)no3)C3CCC(C2)S3)cc1` (stereo unspecified): the IC50 in assay [1] was greater than 10000 nM; in assay [2], greater than 5000 nM.

For the compound `Fc1ccc(C2=C(c3cc(-c4ccccc4)no3)C3CCC(C2)S3)cc1` (stereo unspecified), the IC50 is greater than 10000 nM in assay [1] and greater than 2000 nM in assay [2].

With `Clc1ccc(C2=C(c3cc(-c4ccccc4)no3)C3CCC(C2)S3)cc1` (stereo unspecified), the values for the IC50 in assay [1] and in assay [2] were greater than 10000 nM and 66.5 nM, respectively.

`Brc1ccc(C2=C(c3cc(-c4ccccc4)no3)C3CCC(C2)S3)cc1` (stereo unspecified): the IC50 was greater than 10000 nM in assay [1] and 126 nM in assay [2].

For `Clc1ccc(C2=C(c3cc(-c4ccccc4)no3)C3CCC(C2)S3)cc1Cl` (stereo unspecified), the IC50 in assay [1] was greater than 10000 nM; in assay [2], 332 nM.

Turning to `Cc1cc([C@@H]2C3CCC(C[C@H]2c2ccccc2)S3)on1` (stereo partly specified), the IC50 was greater than 10000 nM in assay [1] and 65 nM in assay [2].

As for `Cc1cc([C@@H]2C3CCC(C[C@H]2c2ccc(F)cc2)S3)on1` (stereo partly specified), the IC50 in assay [1] is greater than 10000 nM; in assay [2], 22 nM.

As for `Cc1cc([C@@H]2C3CCC(C[C@H]2c2ccc(Cl)cc2)S3)on1` (stereo partly specified), the concentration for half-maximal inhibition (IC50) in assay [1] is greater than 7000 nM; in assay [2], 32.7 nM.

For the compound `Cc1cc([C@@H]2C3CCC(C[C@H]2c2ccc(Br)cc2)S3)on1` (stereo partly specified), the IC50 is greater than 4000 nM in assay [1] and 46.6 nM in assay [2].

Take `Cc1cc([C@@H]2C3CCC(C[C@H]2c2ccc(Cl)c(Cl)c2)S3)on1` (stereo partly specified): the IC50 in assay [1] is greater than 2000 nM; in assay [2], 101 nM.

On to `c1ccc(-c2cc(C3C4CCC(C[C@H]3c3ccccc3)S4)on2)cc1` (stereo partly specified), for which the values for the concentration for half-maximal inhibition (IC50) in assay [1] and in assay [2] were greater than 10000 nM and greater than 1000 nM, respectively.

For the compound `Fc1ccc([C@@H]2CC3CCC(S3)C2c2cc(-c3ccccc3)no2)cc1` (stereo partly specified), the figures for the IC50 in assay [1] and in assay [2] were greater than 10000 nM and 456 nM, respectively.

As for `Clc1ccc([C@@H]2CC3CCC(S3)C2c2cc(-c3ccccc3)no2)cc1` (stereo partly specified), the IC50 is greater than 10000 nM in assay [1] and 130 nM in assay [2].

Consider `Brc1ccc([C@@H]2CC3CCC(S3)C2c2cc(-c3ccccc3)no2)cc1` (stereo partly specified), for which the IC50 in assay [1] is greater than 10000 nM; in assay [2] it was 238 nM.

In the case of `Clc1ccc([C@@H]2CC3CCC(S3)C2c2cc(-c3ccccc3)no2)cc1Cl` (stereo partly specified), the values for the IC50 in assay [1] and in assay [2] were greater than 10000 nM and 497 nM, respectively.

For the compound `Cc1cc([C@@H]2C3CCC(C[C@@H]2c2ccccc2)S3)on1` (stereo partly specified), the IC50 in assay [1] was greater than 10000 nM; in assay [2] it was 12 nM.

As for `Cc1cc([C@@H]2C3CCC(C[C@@H]2c2ccc(F)cc2)S3)on1` (stereo partly specified), the results for the IC50 in assay [1] and in assay [2] were greater than 1000 nM and 7 nM, respectively.

With `Cc1cc([C@@H]2C3CCC(C[C@@H]2c2ccc(Cl)cc2)S3)on1` (stereo partly specified), the values for the IC50 in assay [1] and in assay [2] were greater than 1000 nM and 7.2 nM, respectively.

`Cc1cc([C@@H]2C3CCC(C[C@@H]2c2ccc(Br)cc2)S3)on1` (stereo partly specified): the IC50 in assay [1] is 755 nM; in assay [2], 14 nM.

In the case of `Cc1cc([C@@H]2C3CCC(C[C@@H]2c2ccc(Cl)c(Cl)c2)S3)on1` (stereo partly specified), the figures for the IC50 in assay [1] and in assay [2] were 766 nM and 43.5 nM, respectively.

For the compound `c1ccc(-c2cc(C3C4CCC(C[C@@H]3c3ccccc3)S4)on2)cc1` (stereo partly specified), the 50% inhibitory concentration (IC50) was greater than 10000 nM in assay [1] and 157 nM in assay [2].

As for `Fc1ccc([C@H]2CC3CCC(S3)C2c2cc(-c3ccccc3)no2)cc1` (stereo partly specified), the IC50 in assay [1] was greater than 10000 nM; in assay [2] it was 49 nM.

Turning to `Clc1ccc([C@H]2CC3CCC(S3)C2c2cc(-c3ccccc3)no2)cc1Cl` (stereo partly specified), the IC50 was greater than 10000 nM in assay [1] and 269 nM in assay [2].
